Data from ChEMBL document CHEMBL2311539, “3,6-Diamino-4-(2-halophenyl)-2-benzoylthieno[2,3-b]pyridine-5-carbonitriles are selective inhibitors of Plasmodium falciparum glycogen synthase kinase-3” (J Med Chem, 2013).

Experiments:
[1] = Inhibition of pig GSK-3 by radiometric protein kinase assay; set-up: species or system Sus scrofa
How it was run: (§1)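 Native affinity-purified porcine GSK-3 in the radiometric assay: 40 μM GS-1 peptide, 15 μM γ-33P-ATP, pH 7.5 Tris/MgCl2/EGTA/DTT/heparin/BSA buffer, 30 min at 30 °C, P81 filter binding and scintillation counting. IC50 from dose-response curves with triplicate points; top concentration 10 or 100 μM.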

[2] = Inhibition of Plasmodium falciparum recombinant GSK-3 by radiometric protein kinase assay
How it was run: (§2)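 His6-tagged recombinant GSK-3 expressed in E. coli (TOP10/pBAD-Thio-TOPO for P. falciparum and T. gondii, arabinose-induced; BL21(DE3)-pRARE2/pET15 for C. parvum, IPTG at 15 °C), Ni-NTA purified. Assayed with 40 μM GS-1 phosphopeptide, 15 μM γ-33P-ATP in pH 7.5 Tris buffer with MgCl2, EGTA, DTT, heparin, BSA; 30 min, 30 °C; P81 paper, phosphoric acid washes, scintillation counting. DMSO controls; dose-response IC50, triplicate points.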

Plasmodium falciparum [3] = assay: Antiplasmodial activity against Plasmodium falciparum after 72 hrs by luciferase reporter gene assay; assay type: functional, organism-based; details: 48 h
How it was run: (§3)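 NF54:LUC P. falciparum erythrocytic stages (luciferase under hrp2 promoter) at 3% parasitemia, 25% hematocrit; compounds in RPMI-1640 with 1% DMSO, triplicate wells; untreated, DMSO-only and non-luciferase NF54 blank wells. […] Bright-Glo lysis, luminescence read.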

Plasmodium falciparum [4] = assay: Antiplasmodial activity against Plasmodium falciparum at 15 uM after 72 hrs by luciferase reporter gene assay; assay type: functional; how it was run: as §3
[5] = Inhibition of Plasmodium knowlesi recombinant His6-tagged GSK-3 expressed in Escherichia coli using GS-1 peptide as substrate after 30 mins by scintillation counting analysis in presence of gamma-33P-ATP
How it was run: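 P. knowlesi GSK3 gene in pBAD-Thio-TOPO, expressed in E. coli TOP10 (ampicillin, 37 °C, 0.02% arabinose for 4 h), Ni-NTA purified. Radiometric assay: 40 μM GS-1 peptide in buffer A pH 7.5 (MgCl2, EGTA, DTT, heparin, BSA) with 15 μM γ-33P-ATP, 30 min at 30 °C. P81 filter binding, scintillation counting. IC50 from triplicate dose-response curves.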

[6] = target: Glycogen synthase kinase-3 (Sus scrofa, UniProt B2LUN4+I6LNT8); assay: Inhibition of pig GSK-3alpha/beta; how it was run: as §1
[7] = Inhibition of Trypanosoma brucei GSK-3
[8] = Inhibition of Toxoplasma gondii recombinant His6-tagged GSK-3 expressed in Escherichia coli using GS-1 peptide as substrate after 30 mins by scintillation counting analysis in presence of gamma-33P-ATP; assay type: cell-free; how it was run: as §2
[9] = Inhibition of Trypanosoma cruzi GSK-3
[10] = Inhibition of Leishmania donovani GSK-3
[11] = Inhibition of Cryptosporidium parvum recombinant His6-tagged GSK-3 expressed in Escherichia coli using GS-1 peptide as substrate after 30 mins by scintillation counting analysis in presence of gamma-33P-ATP; how it was run: as §2
[12] = Inhibition of Plasmodium falciparum recombinant His6-tagged GSK-3 expressed in Escherichia coli using GS-1 peptide as substrate after 30 mins by scintillation counting analysis in presence of gamma-33P-ATP; how it was run: as §2
[13] = target: Glycogen synthase kinase-3 beta (Homo sapiens, UniProt P49841); assay: Inhibition of human Nt-GST-tagged GSK-3beta
Chain of Glycogen synthase kinase-3 beta (P49841 whole entry, canonical isoform): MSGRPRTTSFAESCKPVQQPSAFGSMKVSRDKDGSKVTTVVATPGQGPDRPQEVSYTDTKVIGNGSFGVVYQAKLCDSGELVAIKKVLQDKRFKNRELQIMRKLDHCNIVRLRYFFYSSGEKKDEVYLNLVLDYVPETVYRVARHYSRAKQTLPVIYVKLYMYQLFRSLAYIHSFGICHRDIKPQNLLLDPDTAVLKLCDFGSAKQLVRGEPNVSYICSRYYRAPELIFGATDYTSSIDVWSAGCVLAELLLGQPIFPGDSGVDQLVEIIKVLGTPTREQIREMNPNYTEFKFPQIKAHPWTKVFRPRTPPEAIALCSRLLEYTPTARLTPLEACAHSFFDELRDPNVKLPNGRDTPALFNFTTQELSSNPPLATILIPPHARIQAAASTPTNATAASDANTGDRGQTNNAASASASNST
How it was run: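 Recombinant human GSK-3 isoform assayed radiometrically: 40 μM GS-1 peptide in buffer A pH 7.5 with 15 μM γ-33P-ATP, 30 min at 30 °C. Read-out by P81 filter binding and scintillation. IC50 from triplicate dose-response curves; top inhibitor concentration 10, 25 or 100 μM.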

[14] = in the assay text read “48 hrs” for “72 hrs”

Structure (SMILES)	IC50 [1]	IC50 [2]	other results
N#Cc1c(N)nc2sc(C(=O)c3ccc(Cl)c(Cl)c3)c(N)c2c1-c1ccccc1Cl	> 10 µM	2.7 µM	EC50 (Plasmodium falciparum [3]; [14]): 3.7 µM; inhibition at 15 µM (Plasmodium falciparum [4]): 100%
N#Cc1c(N)nc2sc(C(=O)Nc3ccc(Cl)cc3)c(N)c2c1-c1ccccc1Cl	> 10 µM	> 10 µM	
N#Cc1c(N)nc2sc(C(=O)c3ccccc3Cl)c(N)c2c1-c1ccccc1I	> 10 µM	> 10 µM	
CCOc1ccccc1-c1c(C#N)c(N)nc2sc(C(=O)c3ccc(Cl)cc3)c(N)c12	> 10 µM	> 10 µM	
N#Cc1sc2nc(N)c(C#N)c(-c3c[nH]c4ccccc34)c2c1N	3.5 µM	1.6 µM	
Cc1ccccc1-c1c(C#N)c(N)nc2sc(C#N)c(N)c12	2 µM	0.51 µM	
Nc1c(C(=O)c2ccccc2)sc2nc3c(c(-c4ccccc4I)c12)CCCC3	> 10 µM	> 10 µM	
N#Cc1c(N)nc2sc(C(=O)c3cccc(Cl)c3)c(N)c2c1-c1cccs1	> 10 µM	> 10 µM	
N#Cc1c(N)nc2sc(C(=O)c3ccccc3)c(N)c2c1-c1ccccc1I	> 10 µM	2.4 µM	
N#Cc1cccc(C(=O)c2sc3nc(N)c(C#N)c(-c4ccccc4Cl)c3c2N)c1	> 10 µM	0.5 µM	IC50 [5]: 6.5 µM; IC50 [6]: > 100 µM; IC50 [7]: > 100 µM; IC50 [8]: > 100 µM; IC50 [9]: > 100 µM; IC50 [10]: 100 µM; IC50 [11]: > 100 µM; IC50 [12]: 0.5 µM; inhibition at 15 µM (Plasmodium falciparum [4]): 30.3%
COc1ccccc1-c1c(C#N)c(N)nc2sc(C(=O)c3ccccc3Cl)c(N)c12	> 10 µM	> 10 µM	
N#Cc1c(N)nc2sc(C(=O)c3cccc(F)c3)c(N)c2c1-c1ccccc1Cl	> 100 µM	> 100 µM	
N#Cc1sc2nc(N)c(C#N)c(-c3ccccc3Cl)c2c1N	0.4 µM	0.13 µM	
N#Cc1sc2nc(N)c(C#N)c(-c3ccccc3Br)c2c1N	1.3 µM	0.8 µM	
N#Cc1sc2nc(N)c(C#N)c(-c3cccs3)c2c1N	2.3 µM	0.18 µM	
COc1ccccc1-c1c(C#N)c(N)nc2sc(C(=O)c3ccc(C)cc3)c(N)c12	> 10 µM	> 10 µM	
COc1ccccc1-c1c(C#N)c(N)nc2sc(C(=O)c3ccc(Cl)cc3)c(N)c12	> 10 µM	> 10 µM	
COc1ccc(C(=O)c2sc3nc(N)c(C#N)c(-c4ccccc4I)c3c2N)cc1	> 10 µM	1.7 µM	
COc1ccccc1-c1c(C#N)c(N)nc2sc(C(=O)c3ccc(C(F)(F)F)cc3)c(N)c12	> 10 µM	> 10 µM	
N#Cc1c(N)nc2sc(C(=O)c3ccc(Cl)cc3)c(N)c2c1-c1ccccc1I			IC50 [5]: 15.5 µM; IC50 [13]: > 100 µM; IC50 [6]: > 100 µM; IC50 [7]: > 100 µM; IC50 [8]: > 100 µM; IC50 [9]: > 100 µM; IC50 [10]: 80 µM; IC50 [11]: > 100 µM; IC50 [12]: 1.61 µM
N#Cc1c(N)nc2sc(C(=O)c3ccc(C(F)(F)F)cc3)c(N)c2c1-c1ccccc1I	> 10 µM	> 10 µM	
COc1cccc(C(=O)c2sc3nc(N)c(C#N)c(-c4ccccc4Cl)c3c2N)c1	> 10 µM	1.7 µM	inhibition at 15 µM (Plasmodium falciparum [4]): 63.5%

More lines, main results first:

IC50 [1]	IC50 [2]	Structure (SMILES)	other results
> 10 µM	8.5 µM	COc1ccccc1-c1c(C#N)c(N)nc2sc(C(=O)c3cccc(Cl)c3)c(N)c12	
> 100 µM	> 100 µM	N#Cc1c(N)nc2sc(C(=O)c3ccc(Cl)cc3)c(N)c2c1-c1ccccc1Br	
> 10 µM	1.1 µM	N#Cc1c(N)nc2sc(C(=O)c3ccccc3)c(N)c2c1-c1ccccc1Br	
> 10 µM	> 10 µM	Nc1c(C(=O)c2ccc(Cl)cc2)sc2nc3c(c(-c4ccccc4I)c12)CCCC3	
> 100 µM	> 100 µM	N#Cc1c(N)nc2sc(C(=O)c3ccc(Cl)cc3)c(N)c2c1-c1ccccc1	
> 10 µM	> 10 µM	CCOc1ccccc1-c1c(C#N)c(N)nc2sc(C#N)c(N)c12	
> 10 µM	0.91 µM	N#Cc1c(N)nc2sc(C(=O)c3cccc(Br)c3)c(N)c2c1-c1ccccc1Cl	EC50 (Plasmodium falciparum [3]; in the assay text read “after 48 hrs” for “after 72 hrs”): 7.5 µM; inhibition at 15 µM (Plasmodium falciparum [4]): 100%
> 10 µM	> 10 µM	N#Cc1sc2nc(N)c(C#N)c(-c3ccccc3I)c2c1N	
> 100 µM	10 µM	N#Cc1c(N)nc2sc(C(=O)c3cccc(Cl)c3)c(N)c2c1-c1ccccc1F	
> 10 µM	> 10 µM	COc1ccccc1-c1c(C#N)c(N)nc2sc(C(=O)c3ccc(C#N)cc3)c(N)c12	
> 10 µM	2.2 µM	N#Cc1c(N)nc2sc(C(=O)c3cccc(C(F)(F)F)c3)c(N)c2c1-c1ccccc1Cl	EC50 (Plasmodium falciparum [3]; [14]): 5.6 µM; inhibition at 15 µM (Plasmodium falciparum [4]): 100%
> 10 µM	0.91 µM	N#Cc1c(N)nc2sc(C(=O)c3cccc(Cl)c3)c(N)c2c1-c1ccccc1I	IC50 [5]: 2.75 µM; IC50 [6]: > 100 µM; IC50 [7]: > 100 µM; IC50 [8]: > 100 µM; IC50 [9]: > 100 µM; IC50 [10]: 70 µM; IC50 [11]: > 100 µM; IC50 [12]: 0.91 µM; inhibition at 15 µM (Plasmodium falciparum [4]): 65.4%
> 10 µM	> 10 µM	COc1ccccc1-c1c(C#N)c(N)nc2sc(C#N)c(N)c12	
> 100 µM	6 µM	COc1ccccc1-c1c(C#N)c(N)nc2sc(C(=O)c3ccccc3)c(N)c12	IC50 [5]: 95 µM; IC50 [13]: > 100 µM; IC50 [6]: > 100 µM; IC50 [7]: > 100 µM; IC50 [8]: > 100 µM; IC50 [9]: > 100 µM; IC50 [10]: 80 µM; IC50 [11]: > 100 µM; IC50 [12]: 6 µM
> 10 µM	> 10 µM	N#Cc1c(N)nc2sc(C(=O)Nc3ccc(Cl)cc3)c(N)c2c1-c1ccccc1Br	
> 10 µM	3.2 µM	Cc1ccc(C(=O)c2sc3nc(N)c(C#N)c(-c4ccccc4I)c3c2N)cc1	
> 10 µM	0.61 µM	N#Cc1c(N)nc2sc(C(=O)c3cccc(Cl)c3)c(N)c2c1-c1ccccc1Br	IC50 [5]: 1.45 µM; IC50 [6]: > 100 µM; IC50 [7]: > 100 µM; IC50 [8]: > 100 µM; IC50 [9]: > 100 µM; IC50 [10]: 44 µM; IC50 [11]: > 100 µM; IC50 [12]: 0.61 µM; inhibition at 15 µM (Plasmodium falciparum [4]): 77.1%
> 100 µM	70 µM	N#Cc1c(N)nc2sc(C(=O)c3ccc(Cl)c(Cl)c3)c(N)c2c1-c1ccccc1I	
> 10 µM	3.8 µM	N#Cc1c(N)nc2sc(C(=O)c3ccc(Cl)c(Cl)c3)c(N)c2c1-c1ccccc1Br	
> 10 µM	> 10 µM	N#Cc1c(N)nc2sc(C(=O)Nc3ccc(Cl)cc3)c(N)c2c1-c1ccccc1I	
> 10 µM	> 10 µM	COc1ccc(C(=O)c2sc3nc(N)c(C#N)c(-c4ccccc4OC)c3c2N)cc1	
